In paper PMC12217622 (Nature Communications, 2025):

Columns and labels:
TaLYR2D = experiment: Radiolabelled LCO binding to membrane fractions, TaLYR2D; design: species or system Triticum aestivum; conditions: 2 µM competitor
Summary of the method: (§1)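 N. benthamiana leaves (~20 g) were homogenised at 4 °C in Tris pH 8.5, sucrose, EDTA, DTT, PVPP and protease inhibitors, then spun at 3000 x g and 45,000 x g. The pellet was resuspended in 25 mM Na cacodylate pH 6, 1 mM MgCl2, 1 mM CaCl2, 250 mM sucrose. 35S-LCO (enzymatic NodH sulfation) was bound for 1 h on ice, then filtered through glass fibre, washed and counted by scintillation. Three technical replicates.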

[1] = tested on: R. irregularis DAOM 197198; experiment: Stimulation of AMF root-length colonization by LCO and CO4 treatments in wheat; format: in vivo, Triticum aestivum; conditions: 10^−7 M treatment
Summary of the method: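 Fielder wheat carried a pZmUBI:BdLYR2-cmyc cassette or empty vector, two lines each. Surface-sterilised seeds were germinated 1 week at 4 °C and 3 days at 25 °C, then planted in attapulgite with 500 R. irregularis DAOM 197198 spores. Plants got 0.5x Long Ashton (7.5 µM NaH2PO4) with 10^-7 M LCO or CO4 or 0.05% acetonitrile at start, 2 and 4 weeks. Roots were stained at 5–6 wpi; colonization was normalised to untreated controls; Kruskal-Wallis test.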

MtLYR8 = experiment: Radiolabelled LCO binding to membrane fractions, MtLYR8; design: species or system Medicago truncatula; conditions: 2 µM competitor
Summary of the method: as §1

TaLYR2A = experiment: Radiolabelled LCO binding to membrane fractions, TaLYR2A; design: species or system Triticum aestivum; conditions: 2 µM competitor
Summary of the method: as §1

TaLYR2B = experiment: Radiolabelled LCO binding to membrane fractions, TaLYR2B; design: species or system Triticum aestivum; conditions: 2 µM competitor
Summary of the method: as §1

| Compound | competition of LCO binding (TaLYR2D) | effect on AMF colonization ([1]; control wheat plants (empty vector)) | effect on AMF colonization ([1]; transgenic wheat plants pUbi:BdLYR2) | competition of LCO binding (MtLYR8) | competition of LCO binding (TaLYR2A) | competition of LCO binding (TaLYR2B) |
| --- | --- | --- | --- | --- | --- | --- |
| CC(=O)N[C@H]1[C@H](O[C@H]2[C@H](O)[C@@H](NC(C)=O)C(O)O[C@@H]2CO)O[C@H](CO)[C@@H](O[C@@H]2O[C@H](CO)[C@@H](O[C@@H]3O[C@H](CO)[C@@H](O)[C@H](O)[C@H]3NC(C)=O)[C@H](O)[C@H]2NC(C)=O)[C@@H]1O (stereo partly shown) [CO4] | complete competition | increased AMF colonization | no further increase | complete competition | complete competition | complete competition |
| CC(=O)N[C@H]1[C@H](O[C@H]2[C@H](O)[C@@H](NC(C)=O)[C@H](O[C@H]3[C@H](O)[C@@H](NC(C)=O)[C@H](O[C@H]4[C@H](O)[C@@H](NC(C)=O)C(O)O[C@@H]4CO)O[C@@H]3CO)O[C@@H]2CO)O[C@H](CO)[C@@H](O[C@@H]2O[C@H](CO)[C@@H](O[C@@H]3O[C@H](CO)[C@@H](O[C@@H]4O[C@H](CO)[C@@H](O[C@@H]5O[C@H](CO)[C@@H](O)[C@H](O)[C@H]5NC(C)=O)[C@H](O)[C@H]4NC(C)=O)[C@H](O)[C@H]3NC(C)=O)[C@H](O)[C@H]2NC(C)=O)[C@@H]1O (stereo partly shown) [CO8] | complete competition |  |  | complete competition | complete competition | complete competition |
